Measurements as given in ChEMBL document CHEMBL4689842, “EUbOPEN Chemogenomics Library wave 1” (2021).

Test system: U2OS
Experiment: Multiplex assay against U2OS
Type: toxicity, cell-based
Conditions: human
Procedure, shortened: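 On a CQ1 microscope at 37°C and 5% CO2, live cells were imaged after compound addition. They had been stained at seeding with Hoechst33342, BioTracker Green Microtubule Cytoskeleton Dye, MitoTracker Red and Annexin V Alexa Fluor 680. CellPathfinder machine-learning gating assigned cells to Hoechst high-intensity objects or normal cells, normal cells to healthy, pyknosed or fragmented nuclei, and pyknosed cells to mitotic or apoptotic. Tubulin, mitochondrial-mass and membrane-permeability phenotypes are per cents of healthy-nucleus cells.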

[1] = 12 h, 1 µM, compound concentration 1 uM, replicate 1
[2] = 12 h, 1 µM, compound concentration 1 uM, replicate 2
[3] = 12 h, 10 µM, compound concentration 10 uM, replicate 1
[4] = 12 h, 10 µM, compound concentration 10 uM, replicate 2
[5] = 24 h, 1 µM, compound concentration 1 uM, replicate 1
[6] = 24 h, 1 µM, compound concentration 1 uM, replicate 2
[7] = 24 h, 10 µM, compound concentration 10 uM, replicate 1
[8] = 24 h, 10 µM, compound concentration 10 uM, replicate 2
[9] = 48 h, 1 µM, compound concentration 1 uM, replicate 1
[10] = 48 h, 1 µM, compound concentration 1 uM, replicate 2
[11] = 48 h, 10 µM, compound concentration 10 uM, replicate 1
[12] = 48 h, 10 µM, compound concentration 10 uM, replicate 2

## Cc1cc(C)cc(-c2cnc3cc(Cl)c(-c4cccc(O)c4)cc3c2OCCCN)c1
[1]
  Population Apoptotic (%): 36%
  Population Fragmented Nuclei (%): 11%
  Population Healthy Nuclei (%): 75%
  Population Hoechst High Intensity Objects (%): 6%
  Population Membrane Permeable-Phenotype (%): 5%
  Population Mitochondria Different-Phenotype (%): 76%
  Population Mitotic Cells (%): 64%
  Population Normal (%): 93%
  Population Pyknosed Nuclei (%): 12%
  Population Tubulin-Different-Phenotype (%): 88%
  Total Cell Count: 132
[2]
  Population Apoptotic (%): 44%
  Population Healthy Nuclei (%): 72%
  Population Hoechst High Intensity Objects (%): 10%
  Population Membrane Permeable-Phenotype (%): 2%
  Population Mitochondria Different-Phenotype (%): 82%
  Population Mitotic Cells (%): 55%
  Population Normal (%): 90%
  Population Pyknosed Nuclei (%): 16%
  Population Tubulin-Different-Phenotype (%): 56%
  Total Cell Count: 68
[3]
  Population Apoptotic (%): 90%
  Population Fragmented Nuclei (%): 33%
  Population Healthy Nuclei (%): 1%
  Population Hoechst High Intensity Objects (%): 14%
  Population Membrane Permeable-Phenotype (%): 50%
  Population Mitochondria Different-Phenotype (%): 50%
  Population Mitotic Cells (%): 9%
  Population Normal (%): 85%
  Population Pyknosed Nuclei (%): 64%
  Population Tubulin-Different-Phenotype (%): 50%
  Total Cell Count: 207
[4]
  Population Apoptotic (%): 70%
  Population Fragmented Nuclei (%): 16%
  Population Healthy Nuclei (%): 32%
  Population Hoechst High Intensity Objects (%): 8%
  Population Membrane Permeable-Phenotype (%): 90%
  Population Mitochondria Different-Phenotype (%): 95%
  Population Mitotic Cells (%): 29%
  Population Normal (%): 91%
  Population Pyknosed Nuclei (%): 50%
  Population Tubulin-Different-Phenotype (%): 100%
  Total Cell Count: 60
[5]
  Population Apoptotic (%): 35%
  Population Fragmented Nuclei (%): 7%
  Population Healthy Nuclei (%): 77%
  Population Hoechst High Intensity Objects (%): 5%
  Population Membrane Permeable-Phenotype (%): 6%
  Population Mitochondria Different-Phenotype (%): 75%
  Population Mitotic Cells (%): 64%
  Population Normal (%): 94%
  Population Pyknosed Nuclei (%): 14%
  Population Tubulin-Different-Phenotype (%): 68%
  Total Cell Count: 131
[6]
  Population Apoptotic (%): 62%
  Population Fragmented Nuclei (%): 11%
  Population Healthy Nuclei (%): 75%
  Population Hoechst High Intensity Objects (%): 3%
  Population Membrane Permeable-Phenotype (%): 2%
  Population Mitochondria Different-Phenotype (%): 78%
  Population Mitotic Cells (%): 37%
  Population Normal (%): 96%
  Population Pyknosed Nuclei (%): 13%
  Population Tubulin-Different-Phenotype (%): 28%
  Total Cell Count: 66
[7]
  Population Apoptotic (%): 86%
  Population Fragmented Nuclei (%): 33%
  Population Healthy Nuclei (%): 2%
  Population Hoechst High Intensity Objects (%): 15%
  Population Membrane Permeable-Phenotype (%): 66%
  Population Mitochondria Different-Phenotype (%): 66%
  Population Mitotic Cells (%): 13%
  Population Normal (%): 84%
  Population Pyknosed Nuclei (%): 63%
  Population Tubulin-Different-Phenotype (%): 66%
  Total Cell Count: 200
[8]
  Population Apoptotic (%): 93%
  Population Fragmented Nuclei (%): 24%
  Population Healthy Nuclei (%): 3%
  Population Hoechst High Intensity Objects (%): 7%
  Population Membrane Permeable-Phenotype (%): 50%
  Population Mitochondria Different-Phenotype (%): 50%
  Population Mitotic Cells (%): 6%
  Population Normal (%): 92%
  Population Pyknosed Nuclei (%): 72%
  Population Tubulin-Different-Phenotype (%): 50%
  Total Cell Count: 63
[9]
  Population Apoptotic (%): 48%
  Population Fragmented Nuclei (%): 8%
  Population Healthy Nuclei (%): 75%
  Population Hoechst High Intensity Objects (%): 1%
  Population Membrane Permeable-Phenotype (%): 3%
  Population Mitochondria Different-Phenotype (%): 47%
  Population Mitotic Cells (%): 51%
  Population Normal (%): 98%
  Population Pyknosed Nuclei (%): 15%
  Population Tubulin-Different-Phenotype (%): 32%
  Total Cell Count: 127
[10]
  Population Apoptotic (%): 54%
  Population Fragmented Nuclei (%): 11%
  Population Healthy Nuclei (%): 73%
  Population Hoechst High Intensity Objects (%): 5%
  Population Membrane Permeable-Phenotype (%): 5%
  Population Mitochondria Different-Phenotype (%): 41%
  Population Mitotic Cells (%): 45%
  Population Normal (%): 95%
  Population Pyknosed Nuclei (%): 14%
  Population Tubulin-Different-Phenotype (%): 16%
  Total Cell Count: 73
[11]
  Population Apoptotic (%): 83%
  Population Fragmented Nuclei (%): 30%
  Population Healthy Nuclei (%): 3%
  Population Hoechst High Intensity Objects (%): 20%
  Population Membrane Permeable-Phenotype (%): 75%
  Population Mitochondria Different-Phenotype (%): 75%
  Population Mitotic Cells (%): 16%
  Population Normal (%): 79%
  Population Pyknosed Nuclei (%): 65%
  Population Tubulin-Different-Phenotype (%): 75%
  Total Cell Count: 270
[12]
  Population Apoptotic (%): 96%
  Population Fragmented Nuclei (%): 33%
  Population Healthy Nuclei (%): 12%
  Population Hoechst High Intensity Objects (%): 17%
  Population Membrane Permeable-Phenotype (%): 100%
  Population Mitochondria Different-Phenotype (%): 100%
  Population Mitotic Cells (%): 3%
  Population Normal (%): 82%
  Population Pyknosed Nuclei (%): 54%
  Population Tubulin-Different-Phenotype (%): 100%
  Total Cell Count: 80

## CNc1nc(NCc2ccc(NS(C)(=O)=O)cc2Cl)cc(-c2ccccn2)n1
[1]
  Population Apoptotic (%): 35%
  Population Fragmented Nuclei (%): 12%
  Population Healthy Nuclei (%): 70%
  Population Hoechst High Intensity Objects (%): 10%
  Population Membrane Permeable-Phenotype (%): 7%
  Population Mitochondria Different-Phenotype (%): 12%
  Population Mitotic Cells (%): 64%
  Population Normal (%): 89%
  Population Pyknosed Nuclei (%): 17%
  Population Tubulin-Different-Phenotype (%): 19%
  Total Cell Count: 121
[2]
  Population Apoptotic (%): 33%
  Population Fragmented Nuclei (%): 11%
  Population Healthy Nuclei (%): 82%
  Population Hoechst High Intensity Objects (%): 8%
  Population Membrane Permeable-Phenotype (%): 0%
  Population Mitochondria Different-Phenotype (%): 9%
  Population Mitotic Cells (%): 66%
  Population Normal (%): 91%
  Population Pyknosed Nuclei (%): 5%
  Population Tubulin-Different-Phenotype (%): 11%
  Total Cell Count: 61
[3]
  Population Apoptotic (%): 61%
  Population Fragmented Nuclei (%): 13%
  Population Healthy Nuclei (%): 75%
  Population Hoechst High Intensity Objects (%): 10%
  Population Membrane Permeable-Phenotype (%): 5%
  Population Mitochondria Different-Phenotype (%): 29%
  Population Mitotic Cells (%): 38%
  Population Normal (%): 89%
  Population Tubulin-Different-Phenotype (%): 37%
  Total Cell Count: 91
[4]
  Population Apoptotic (%): 57%
  Population Fragmented Nuclei (%): 6%
  Population Healthy Nuclei (%): 81%
  Population Hoechst High Intensity Objects (%): 9%
  Population Membrane Permeable-Phenotype (%): 12%
  Population Mitochondria Different-Phenotype (%): 32%
  Population Mitotic Cells (%): 42%
  Population Normal (%): 90%
  Population Pyknosed Nuclei (%): 11%
  Population Tubulin-Different-Phenotype (%): 30%
  Total Cell Count: 56
[5]
  Population Apoptotic (%): 50%
  Population Fragmented Nuclei (%): 9%
  Population Healthy Nuclei (%): 78%
  Population Hoechst High Intensity Objects (%): 8%
  Population Membrane Permeable-Phenotype (%): 3%
  Population Mitochondria Different-Phenotype (%): 17%
  Population Mitotic Cells (%): 50%
  Population Normal (%): 91%
  Population Pyknosed Nuclei (%): 11%
  Population Tubulin-Different-Phenotype (%): 19%
  Total Cell Count: 125
[6]
  Population Apoptotic (%): 25%
  Population Fragmented Nuclei (%): 8%
  Population Healthy Nuclei (%): 85%
  Population Hoechst High Intensity Objects (%): 1%
  Population Membrane Permeable-Phenotype (%): 0%
  Population Mitochondria Different-Phenotype (%): 11%
  Population Mitotic Cells (%): 75%
  Population Normal (%): 98%
  Population Pyknosed Nuclei (%): 5%
  Population Tubulin-Different-Phenotype (%): 11%
  Total Cell Count: 67
[7]
  Population Apoptotic (%): 52%
  Population Fragmented Nuclei (%): 18%
  Population Healthy Nuclei (%): 67%
  Population Hoechst High Intensity Objects (%): 8%
  Population Membrane Permeable-Phenotype (%): 6%
  Population Mitochondria Different-Phenotype (%): 23%
  Population Mitotic Cells (%): 47%
  Population Normal (%): 91%
  Population Pyknosed Nuclei (%): 14%
  Population Tubulin-Different-Phenotype (%): 29%
  Total Cell Count: 113
[8]
  Population Apoptotic (%): 50%
  Population Fragmented Nuclei (%): 20%
  Population Healthy Nuclei (%): 66%
  Population Hoechst High Intensity Objects (%): 10%
  Population Membrane Permeable-Phenotype (%): 4%
  Population Mitochondria Different-Phenotype (%): 26%
  Population Mitotic Cells (%): 50%
  Population Normal (%): 89%
  Population Pyknosed Nuclei (%): 12%
  Population Tubulin-Different-Phenotype (%): 17%
  Total Cell Count: 71
[9]
  Population Apoptotic (%): 41%
  Population Fragmented Nuclei (%): 12%
  Population Healthy Nuclei (%): 76%
  Population Hoechst High Intensity Objects (%): 7%
  Population Membrane Permeable-Phenotype (%): 0%
  Population Mitochondria Different-Phenotype (%): 21%
  Population Mitotic Cells (%): 58%
  Population Normal (%): 92%
  Population Pyknosed Nuclei (%): 11%
  Population Tubulin-Different-Phenotype (%): 21%
  Total Cell Count: 114
[10]
  Population Apoptotic (%): 0%
  Population Fragmented Nuclei (%): 6%
  Population Healthy Nuclei (%): 90%
  Population Hoechst High Intensity Objects (%): 3%
  Population Membrane Permeable-Phenotype (%): 2%
  Population Mitochondria Different-Phenotype (%): 19%
  Population Mitotic Cells (%): 100%
  Population Normal (%): 96%
  Population Pyknosed Nuclei (%): 3%
  Population Tubulin-Different-Phenotype (%): 15%
  Total Cell Count: 71
[11]
  Population Apoptotic (%): 64%
  Population Healthy Nuclei (%): 53%
  Population Hoechst High Intensity Objects (%): 8%
  Population Membrane Permeable-Phenotype (%): 7%
  Population Mitochondria Different-Phenotype (%): 28%
  Population Mitotic Cells (%): 35%
  Population Normal (%): 91%
  Population Pyknosed Nuclei (%): 25%
  Population Tubulin-Different-Phenotype (%): 10%
  Total Cell Count: 165
[12]
  Population Apoptotic (%): 44%
  Population Fragmented Nuclei (%): 21%
  Population Healthy Nuclei (%): 51%
  Population Hoechst High Intensity Objects (%): 13%
  Population Membrane Permeable-Phenotype (%): 20%
  Population Mitochondria Different-Phenotype (%): 41%
  Population Mitotic Cells (%): 55%
  Population Normal (%): 86%
  Population Pyknosed Nuclei (%): 27%
  Population Tubulin-Different-Phenotype (%): 23%
  Total Cell Count: 124
